From PubChem BioAssay AID540266 (Southern Research Specialized Biocontainment Screening …, 2011)
Values joined by “and” are separate entries in the source; they are usually repeats but may differ in a detail not shown here. Equal entries are not always repeated. Active and inactive are the calls of the source.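 The calls were made as follows: active = any dose giving under 70% viability, per first replicate; inactive = the rest.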

tested on: not listed separately; assay: viability of uninfected HEp-2 cells – cell-based, CellTiter-Glo luminescence, synthesized compounds, set 11, cytotoxicity control for RSV inhibitor project, dose response (AID 540266); conditions: HEp-2 cell viability, luminescence (CellTiter-Glo); at 200 µM (top of the series)
Summary of the method: (§1)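 material = HEp-2 human cell line, uninfected (no virus added) | replication = triplicate wells | evaluation = % viability versus median cell controls, CC50 via 0–100-bounded 4-parameter fit | dosing = 8 doses, 1:2 steps, 0.5% DMSO | buffer or medium = DMEM/F12 with FBS | technique = CellTiter-Glo luminescence | incubation = compound exposure of cells for 6 days at 37 °C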

Compound	viability
Cc1ccc(Cn2c(=O)n(Cc3ccc(C(=O)Nc4ccncc4)cc3)c(=O)c3ccccc32)cc1	84% (inactive)

tested on: HEp-2 cell viability, luminescence (CellTiter-Glo); assay: as above; conditions: not given
Summary of the method: as §1

Compound	CC50
Cc1ccc(Cn2c(=O)n(Cc3ccc(C(=O)NCCCN(C)C)cc3)c(=O)c3ccccc32)cc1	15.1 µM
COCCCNC(=O)c1ccc(Cn2c(=O)c3ccccc3n(Cc3cccc(Br)c3)c2=O)cc1	3.32 µM
COCCCNC(=O)c1ccc(Cn2c(=O)c3ccccc3n(Cc3ccc(F)cc3)c2=O)cc1	7.09 µM
Cc1ccc(Cn2c(=O)n(Cc3ccc(C(=O)NC(C)(C)C)cc3)c(=O)c3ccccc32)cc1	12.1 µM
COCCCNC(=O)c1ccc(Cn2c(=O)c3ccccc3n(Cc3ccc(OC)cc3)c2=O)cc1	149 µM
COCCCNC(=O)c1ccc(Cn2c(=O)c3ccccc3n(Cc3ccc([N+](=O)[O-])cc3)c2=O)cc1	113 µM
Cc1ccc(Cn2c(=O)n(Cc3ccc(C(=O)NCCCOC(C)C)cc3)c(=O)c3ccccc32)cc1	19.1 µM
COCCCNC(=O)c1ccc(Cn2c(=O)c3ccccc3n(Cc3ccccc3F)c2=O)cc1	7.1 µM
COCCCNC(=O)c1ccc(Cn2c(=O)c3ccccc3n(Cc3ccc(C)c(C(F)(F)F)c3)c2=O)cc1	71.3 µM
COCCCNC(=O)c1ccc(Cn2c(=O)c3ccccc3n(Cc3ccc(Br)cc3)c2=O)cc1	138 µM
COCCCNC(=O)c1ccc(Cn2c(=O)c3ccccc3n(Cc3ccc(C(F)(F)F)cc3)c2=O)cc1	79.2 µM
CCOCCCNC(=O)c1ccc(Cn2c(=O)c3ccccc3n(Cc3ccc(C)cc3)c2=O)cc1	8.5 µM
COCCCNC(=O)c1ccc(Cn2c(=O)c3ccccc3n(Cc3ccccc3Br)c2=O)cc1	7.99 µM
Cc1ccc(C)c(NC(=O)[C@@H]2CCCN2S(=O)(=O)c2cccc3cccnc23)c1	34.7 µM and 32.9 µM
